Drawing on ChEMBL document CHEMBL3632619, “Angucyclines and Angucyclinones from Streptomyces sp. CB01913 Featuring C-Ring Cleavage and Expansion” (J Nat Prod, 2015), this text covers MIC, IC50 and Activity for six compounds.

One assay concerns Staphylococcus aureus. Put plainly: Antibacterial activity against Staphylococcus aureus ATCC 25923 after 18 hrs by broth microdilution method. The conditions noted are these: ATCC 25923, 18 h. On the technique in general: In broth dilution the organism is exposed to a series of concentrations in liquid medium.
The test system of a further assay is M14. Put plainly: Cytotoxicity against human M14 cells after 72 hrs by MTS assay. The assay is classed as functional, cell-based. The conditions noted are these: M14, 72 h. A general note: Formazan colour is commonly taken as a measure of viable cells.
Assay [1] deals with Mycolicibacterium smegmatis. Briefly: Antibacterial activity against Mycobacterium smegmatis ATCC 607 after 18 hrs by broth microdilution method. As to conditions: ATCC 607, 18 h.
The next assay concerns MDA-MB-468. Put plainly: Cytotoxicity against human MDA-MB-468 cells after 72 hrs by MTS assay. It is filed as functional, cell-based. The conditions noted are these: MDA-MB-468, 72 h.
Assay [2] deals with Escherichia coli. Put plainly: Antibacterial activity against Escherichia coli JM 109 after 12 hrs by agar diffusion method. It is filed as functional, organism-based. In outline: (§1)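 Filter-paper disc on tryptic soy agar receiving 25 µL of compound at 2 mM in H2O; plates incubated 37 °C for 12 h, then inhibition zone scored; tetracycline as positive control.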
(In agar diffusion tests the substance spreads into inoculated agar from a disc or well.)

For the next assay, the system named is SF-295. Put plainly: Cytotoxicity against human SF295 cells after 72 hrs by MTS assay. It is filed as functional, cell-based. The conditions noted are these: SF-295, 72 h.
The subject of the next assay is SF-539. Briefly: Cytotoxicity against human SF539 cells after 72 hrs by MTS assay. The assay is classed as functional, cell-based. As to conditions: SF-539, 72 h.
The next assay has as its system Bacillus subtilis. Briefly: Antibacterial activity against Bacillus subtilis ATCC 23857 after 18 hrs by broth microdilution method. As to conditions: ATCC 23857, 18 h.
A further assay deals with NCI-H226. Briefly: Cytotoxicity against human NCI-H226 cells after 72 hrs by MTS assay. It is filed as functional, cell-based. The conditions noted are these: NCI-H226, 72 h.
Assay [3] relates to Escherichia coli. Put plainly: Antibacterial activity against Escherichia coli ATCC 25922 after 12 hrs by agar diffusion method. It is filed as functional, organism-based. In outline: as §1

What is called MIC is the least concentration at which growth counts as inhibited. A higher MIC goes with weaker potency. A word on the IC50: it is the midpoint of a concentration-inhibition curve. The low end stands for greater potency in that assay, the high end for weaker potency in that assay.

Each structure is given as a SMILES string. ≈ marks a conversion by molar mass, not a printed value. Calls of active or inactive are those of the source. The rule behind the calls is not given here.

As for `C[C@]1(O)CC(=O)c2c(ccc3c2C(=O)c2cccc(O)c2C3=O)C1` [TETRANGOMYCIN], the figures for the MIC (in the assay on Staphylococcus aureus; in assay [1]; in the assay with Bacillus subtilis) were 11 µg/mL (≈ 34.1 µM), 9.7 µg/mL (≈ 30.1 µM) and 8.1 µg/mL (≈ 25.1 µM), respectively. Besides, the IC50 in the assay with M14 was determined as 2.4 µM; with MDA-MB-468, 16 µM; in the assay with SF-295, 12 µM; with SF-539, 3.2 µM; with NCI-H226, 7.2 µM. For the same compound, the result with Escherichia coli [2] and in the assay with Escherichia coli [3] was inactive.

With `CN(C)[C@@H]1C(O)=C(C(N)=O)C(=O)[C@@]2(O)C(O)=C3C(=O)c4c(O)cccc4[C@@](C)(O)[C@H]3C[C@@H]12` [TETRACYCLINE], the MIC in the assay on Staphylococcus aureus stood at 6.7 µg/mL (≈ 15.1 µM); in assay [1] it was 11 µg/mL (≈ 24.8 µM); in the assay on Bacillus subtilis, 13 µg/mL (≈ 29.3 µM).

Turning to `COc1cccc(C(=O)c2c(O)ccc3c2C(=O)C[C@](C)(O)C3)c1CO`, the values for the MIC (in the assay with Staphylococcus aureus; in assay [1]; against Bacillus subtilis) were above 100 µg/mL, 93 µg/mL (≈ 261 µM) and 85 µg/mL (≈ 239 µM), respectively. For the same compound, the half-maximal inhibitory concentration (IC50) in the assay on M14, with MDA-MB-468, in the assay on SF-295, in the assay with SF-539 and in the assay with NCI-H226 was above 100 µM each time. Also, the outcome in the assay on Escherichia coli [2] and in the assay with Escherichia coli [3] was inactive.

Regarding `CO[C@@]12[C@H](COC(N)=O)C3=C(C(=O)C(C)=C(N)C3=O)N1C[C@@H]1N[C@@H]12` [MITOMYCIN], the IC50 was found to be 0.47 µM in the assay with M14; 0.5 µM in the assay with MDA-MB-468; 0.54 µM in the assay with SF-295; 0.038 µM with SF-539; 0.58 µM in the assay on NCI-H226.

For the compound `COc1cccc2c1C(=O)c1ccc3c(c1C2=O)C(=O)C[C@](C)(O)C3`, the MIC was above 100 µg/mL in the assay with Staphylococcus aureus, above 100 µg/mL in assay [1] and 25 µg/mL (≈ 74.3 µM) in the assay with Bacillus subtilis. The half-inhibitory concentration (IC50) in the assay with M14 was found to be 9.7 µM; in the assay on MDA-MB-468, 27 µM; in the assay with SF-295, 17 µM; in the assay with SF-539, 10 µM; with NCI-H226, 4.6 µM. For the same compound, the outcome with Escherichia coli [2] and in the assay with Escherichia coli [3] was inactive.

Consider `COc1cccc2c1C(=O)c1ccc3c(c1C2O)C(=O)C[C@](C)(O)C3` (stereo partly drawn), for which the MIC (with Staphylococcus aureus; in [1]; against Bacillus subtilis) was above 100 µg/mL each time. In addition, the IC50 amounted to 31 µM with M14; 52 µM in the assay on MDA-MB-468; 3.1 µM in the assay with SF-295; 12 µM in the assay with SF-539; 7.2 µM in the assay with NCI-H226. Also, the result in the assay with Escherichia coli [2] and in the assay with Escherichia coli [3] was inactive.
